{"source": "ChEMBL document CHEMBL1649435", "about": "“The octadecyloxyethyl ester of (S)-9-[3-hydroxy-2-(phosphonomethoxy) propyl]adenine is a potent and selective inhibitor of hepatitis C virus replication in genotype 1A, 1B, and 2A replicons” (Antimicrob Agents Chemother, 2009)", "key": {"[1]": {"experiment": "Selectivity index, ratio of CC50 for human Huh7.5 cells to EC50 for HCV genotype 2A SGR-JFH-1 infected in human Huh7.5 cells", "parameters": "species or system Huh-7", "how_it_was_run": "(§1)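 SI is CC50 divided by EC50, both from the same BM4-5 FEO (1B) or SGR-JFH-1 FEO (2A) replicon Huh-7.5.1 cultures. Cells (10,000 per well) got compound up to 100 μM (0.3% DMSO final) for 48 to 72 h. EC50 came from the luciferase read-out, CC50 from a fluorescent viability/death assay. Each condition was run in triplicate.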"}, "[2]": {"test_system": "Hepatitis C virus", "experiment": "Antiviral activity against HCV2A SGR-JFH-1 infected in human Huh7.5 cells assessed as decrease in intracellular viral RNA treated for 3 days measured 24 hrs after last dose by luciferase reporter gene-based […]", "assay_type": "functional, organism-based, Hepacivirus hominis", "conditions": "genotype 2a SGR-JFH-1, Huh-7", "how_it_was_run": "(§2)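 Huh-7.5.1 human hepatoma cells stably carried the BM4-5 FEO (genotype 1B) or SGR-JFH-1 FEO (genotype 2A) replicon, selected with 500 μg/ml G-418. Cells were seeded at 10,000 per well and incubated with compound up to 100 μM (0.3% DMSO final) for 48 to 72 h. Luciferase light units gave dose-response EC50s. Each condition was run in triplicate, with 3 or 4 experimental replicates.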"}, "[3]": {"experiment": "Cytotoxicity against human Huh7.5 cells administered for 3 days measured 24 hrs after last dose by neutral red dye uptake assay", "assay_type": "cell-based, Huh-7"}, "[4]": {"test_system": "Hepatitis C virus", "experiment": "Antiviral activity against HCV1B BM4-5 infected in human Huh7.5 cells assessed as decrease in intracellular viral RNA treated for 3 days measured 24 hrs after last dose by luciferase reporter gene-based […]", "assay_type": "functional, organism-based, Hepacivirus hominis", "conditions": "genotype 1b BM4-5, Huh-7", "how_it_was_run": "as §2"}, "[5]": {"experiment": "Selectivity index, ratio of CC50 for human Huh7.5 cells to EC50 for HCV genotype 1B BM4-5 infected in human Huh7.5 cells", "parameters": "species or system Huh-7", "how_it_was_run": "as §1"}}, "data": [{"smiles": "CCCCCCCCCCCCCCCCCCOCCOP(=O)(O)CO[C@@H](CO)Cn1cnc2c(N)ncnc21", "values": [{"measurement": "Selectivity Index", "setting": "[1]", "result": ">4"}, {"measurement": "EC50", "setting": "[2]", "result": 26.7, "unit": "µM"}, {"measurement": "CC50 at 72 h", "setting": "[3]", "result": "> 100", "unit": "µM"}, {"measurement": "EC50", "setting": "[4]", "result": 7, "unit": "µM"}, {"measurement": "Selectivity Index", "setting": "[5]", "result": ">14"}]}, {"smiles": "Nc1ncnc2c1ncn2C[C@H](CO)OCP(=O)(O)O", "values": [{"measurement": "EC50", "setting": "[2]", "result": "> 100", "unit": "µM"}, {"measurement": "CC50 at 72 h", "setting": "[3]", "result": "> 100", "unit": "µM"}, {"measurement": "EC50", "setting": "[4]", "result": "> 100", "unit": "µM"}]}, {"smiles": "CCCCCCCCCCCCCCCCOCCCOP(=O)(O)CO[C@@H](CO)Cn1cnc2c(N)ncnc21", "values": [{"measurement": "Selectivity Index", "setting": "[1]", "result": ">2"}, {"measurement": "EC50", "setting": "[2]", "result": 41, "unit": "µM"}, {"measurement": "CC50 at 72 h", "setting": "[3]", "result": "> 100", "unit": "µM"}, {"measurement": "EC50", "setting": "[4]", "result": 6.71, "unit": "µM"}, {"measurement": "Selectivity Index", "setting": "[5]", "result": ">15"}]}, {"smiles": "Nc1ncnc2c1ncn2C[C@@H](CO)OCP(=O)(O)O", "values": [{"measurement": "EC50", "setting": "[2]", "result": "> 100", "unit": "µM"}, {"measurement": "CC50 at 72 h", "setting": "[3]", "result": "> 100", "unit": "µM"}, {"measurement": "EC50", "setting": "[4]", "result": "> 100", "unit": "µM"}]}, {"smiles": "CCCCCCCCCCCCCCCCOCCCOP(=O)(O)CO[C@H](CO)Cn1cnc2c(N)ncnc21", "values": [{"measurement": "Selectivity Index", "setting": "[1]", "result": 13}, {"measurement": "EC50", "setting": "[2]", "result": 6.5, "unit": "µM"}, {"measurement": "CC50 at 72 h", "setting": "[3]", "result": 85.3, "unit": "µM"}, {"measurement": "EC50", "setting": "[4]", "result": 2.02, "unit": "µM"}, {"measurement": "Selectivity Index", "setting": "[5]", "result": 42}]}, {"smiles": "CCCCCCCCCCCCCCCCCCOCCOP(=O)(O)CO[C@H](CO)Cn1cnc2c(N)ncnc21", "values": [{"measurement": "Selectivity Index", "setting": "[1]", "result": 52}, {"measurement": "EC50", "setting": "[2]", "result": 0.69, "unit": "µM"}, {"measurement": "CC50 at 72 h", "setting": "[3]", "result": 35.6, "unit": "µM"}, {"measurement": "EC50", "setting": "[4]", "result": 1.31, "unit": "µM"}, {"measurement": "Selectivity Index", "setting": "[5]", "result": 27}]}]}
